Data: ChEMBL document CHEMBL1649139, “A novel gene, erm(41), confers inducible macrolide resistance to clinical isolates of Mycobacterium abscessus but is absent from Mycobacterium chelonae” (2009)
Values after ≈ are worked out from the molar mass of the structure shown.

What was measured:
Type in all cases: functional
[1] = system: Mycobacteroides abscessus; test: Antimicrobial activity against Mycobacterium abscessus isolate MC723 at day 7 preincubated with 0.1 ug/ml erythromycin for 3 days by broth microdilution method
Summary of the method: (§1)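 Clarithromycin MIC by broth microdilution following CLSI guidelines. Before testing, organisms were preincubated for 3 days in medium alone or in clarithromycin or erythromycin (0.01–1 μg/ml), long enough for at least two generations judged by turbidity increase. MICs were read on day 3 and again on extended incubation out to day 14.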

[2] = system: Mycobacteroides abscessus; test: Antimicrobial activity against Mycobacterium abscessus isolate MC1028 at day 9 preincubated with 0.1 ug/ml erythromycin for 3 days by broth microdilution method
Summary of the method: (§2)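 Clarithromycin MIC by CLSI-conforming broth microdilution. Before testing, cultures were preincubated for 3 days, either in medium alone or in clarithromycin or erythromycin (tested range 0.01–1 μg/ml). Preincubation ran for at least two generations, judged by turbidity increase. Plates were read on day 3 and on extended incubation at days 5 to 14.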

[3] = system: Mycobacteroides abscessus; test: Antimicrobial activity against Mycobacterium abscessus isolate MC879-2 at day 5 preincubated with 0.1 ug/ml for 3 days by broth microdilution method
[4] = system: Mycobacteroides abscessus; test: Antimicrobial activity against Mycobacterium abscessus isolate MC1082 at day 3 preincubated with 0.1 ug/ml for 3 days by broth microdilution method; summary of the method: as §2
[5] = system: Mycobacteroides abscessus; test: Antimicrobial activity against Mycobacterium abscessus isolate MC719 at day 7 preincubated with 0.1 ug/ml erythromycin for 3 days by broth microdilution method; summary of the method: as §1
[6] = system: Mycobacteroides abscessus; test: Antimicrobial activity against Mycobacterium abscessus isolate MC723 at day 5 preincubated with 0.1 ug/ml erythromycin for 3 days by broth microdilution method
Summary of the method: (§3)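 Clinical M. abscessus isolates were preincubated for 3 days, either in medium alone or in clarithromycin or erythromycin at 0.01 to 1 μg/ml, allowing at least two generations of growth judged by turbidity. The clarithromycin MIC was then determined by CLSI-conforming broth microdilution, with plates read on day 3 and on extended incubation (days 5 to 14).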

[7] = system: Mycobacteroides abscessus; test: Antimicrobial activity against Mycobacterium abscessus isolate MC1082 at day 9 preincubated with 0.1 ug/ml erythromycin for 3 days by broth microdilution method; summary of the method: as §2
[8] = system: Mycobacteroides abscessus; test: Antimicrobial activity against Mycobacterium abscessus isolate MC1082 at day 3 preincubated with 0.1 ug/ml erythromycin for 3 days by broth microdilution method; summary of the method: as §2
[9] = system: Mycobacteroides abscessus; test: Antimicrobial activity against Mycobacterium abscessus isolate MC724 at day 5 by broth microdilution method; details: isolate MC724, 120 h
Summary of the method: (§4)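 Clarithromycin MIC by broth microdilution following CLSI guidelines. Organisms were preincubated […], for 3 days before the assay. This allowed at least two generations, judged by the rise in turbidity. The MIC was read at the stated day, with incubation extended from day 3 to as long as 14 days.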

[10] = system: Mycobacteroides abscessus; test: Antimicrobial activity against Mycobacterium abscessus isolate MC879 at day 7 by broth microdilution method; details: isolate MC879, 168 h; summary of the method: as §4
[11] = system: Mycobacteroides abscessus; test: Antimicrobial activity against Mycobacterium abscessus isolate MC724 at day 9 preincubated with 0.1 ug/ml erythromycin for 3 days by broth microdilution method
Summary of the method: (§5)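 To test inducible resistance, cultures were preincubated for 3 days in clarithromycin or erythromycin, within 0.01–1 μg/ml. The period was set so cultures passed at least two generations, judged by turbidity increase. Clarithromycin MIC was then determined by CLSI-conforming broth microdilution and read on the stated day, from day 3 up to 14.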

[12] = system: Mycobacteroides abscessus; test: Antimicrobial activity against Mycobacterium abscessus isolate MC958 on day 14 by broth microdilution method; details: isolate MC958, 336 h
[13] = system: Mycobacteroides abscessus; test: Antimicrobial activity against Mycobacterium abscessus isolate MC1028 at day 3 preincubated with 0.1 ug/ml for 3 days by broth microdilution method; summary of the method: as §2
[14] = system: Mycobacteroides abscessus; test: Antimicrobial activity against Mycobacterium abscessus isolate MC1448 at day 7 preincubated with 0.1 ug/ml erythromycin for 3 days by broth microdilution method; summary of the method: as §1
[15] = system: Mycobacteroides abscessus; test: Antimicrobial activity against Mycobacterium abscessus isolate MC879 at day 9 preincubated with 0.1 ug/ml for 3 days by broth microdilution method; summary of the method: as §5
[16] = system: Mycobacteroides abscessus; test: Antimicrobial activity against Mycobacterium abscessus isolate MC879 at day 9 by broth microdilution method; details: isolate MC879, 216 h; summary of the method: as §4
[17] = system: Mycobacteroides abscessus; test: Antimicrobial activity against Mycobacterium abscessus isolate MC879-2 at day 7 preincubated with 0.1 ug/ml erythromycin for 3 days by broth microdilution method
[18] = system: Mycobacteroides abscessus; test: Antimicrobial activity against Mycobacterium abscessus isolate MC1082 at day 5 preincubated with 0.1 ug/ml for 3 days by broth microdilution method; summary of the method: as §2
[19] = system: Mycobacteroides abscessus; test: Antimicrobial activity against Mycobacterium abscessus isolate MC958 at day 14 preincubated with 0.1 ug/ml erythromycin for 3 days by broth microdilution method; summary of the method: as §5
[20] = system: Mycobacteroides abscessus; test: Antimicrobial activity against Mycobacterium abscessus isolate MC879 at day 14 by broth microdilution method; details: isolate MC879, 336 h; summary of the method: as §4
[21] = system: Mycobacteroides abscessus; test: Antimicrobial activity against Mycobacterium abscessus isolate MC1082 at day 7 preincubated with 0.1 ug/ml for 3 days by broth microdilution method; summary of the method: as §2
[22] = system: Mycolicibacterium smegmatis; test: Antimicrobial activity against Mycobacterium smegmatis transformed with erm allele Mycobacterium abscessus isolate MC1028 by broth microdilution method
[23] = system: Mycolicibacterium smegmatis; test: Antimicrobial activity against Mycobacterium smegmatis transformed with erm allele Mycobacterium abscessus isolate MC958 preincubated with 2 ug/ml erythromycin for 20 to 24 hrs by broth microdilution method
[24] = system: Mycobacteroides abscessus; test: Antimicrobial activity against Mycobacterium abscessus isolate MC719 at day 9 preincubated with 0.1 ug/ml for 3 days by broth microdilution method; summary of the method: as §1
[25] = system: Mycobacteroides abscessus; test: Antimicrobial activity against Mycobacterium abscessus isolate MC1082 at day 14 preincubated with 0.1 ug/ml for 3 days by broth microdilution method; summary of the method: as §2
[26] = system: Mycobacteroides abscessus; test: Antimicrobial activity against Mycobacterium abscessus isolate MC1028 at day 7 preincubated with 0.1 ug/ml for 3 days by broth microdilution method; summary of the method: as §2
[27] = system: Mycobacteroides abscessus; test: Antimicrobial activity against Mycobacterium abscessus isolate MC879-2 at day 7 by broth microdilution method; details: isolate MC879-2, 168 h
[28] = system: Mycolicibacterium smegmatis; test: Antimicrobial activity against Mycobacterium smegmatis transformed with erm allele Mycobacterium abscessus isolate MAB30 by broth microdilution method
[29] = system: Mycolicibacterium smegmatis; test: Antimicrobial activity against Mycobacterium smegmatis transformed with erm allele Mycobacterium abscessus isolate MC1028 preincubated with 2 ug/ml erythromycin for 20 to 24 hrs by broth microdilution method
[30] = system: Mycobacteroides abscessus; test: Antimicrobial activity against Mycobacterium abscessus isolate MC724 at day 3 preincubated with 0.1 ug/ml erythromycin for 3 days by broth microdilution method; summary of the method: as §5
[31] = system: Mycobacteroides abscessus; test: Antimicrobial activity against Mycobacterium abscessus isolate MC1448 at day 5 preincubated with 0.1 ug/ml erythromycin for 3 days by broth microdilution method; summary of the method: as §1
[32] = system: Mycobacteroides abscessus; test: Antimicrobial activity against Mycobacterium abscessus isolate MC724 at day 5 preincubated with 0.1 ug/ml erythromycin for 3 days by broth microdilution method; summary of the method: as §3
[33] = system: Mycobacteroides abscessus; test: Antimicrobial activity against Mycobacterium abscessus isolate MC719 at day 3 preincubated with 0.1 ug/ml erythromycin for 3 days by broth microdilution method; summary of the method: as §1
[34] = system: Mycobacteroides abscessus; test: Antimicrobial activity against Mycobacterium abscessus isolate MC879-2 at day 7 preincubated with 0.1 ug/ml for 3 days by broth microdilution method
[35] = system: Mycobacteroides abscessus; test: Antimicrobial activity against Mycobacterium abscessus isolate MC879 at day 3 preincubated with 0.1 ug/ml for 3 days by broth microdilution method; summary of the method: as §5

Structure (SMILES): CC[C@H]1OC(=O)[C@H](C)[C@@H](O[C@H]2C[C@@](C)(OC)[C@@H](O)[C@H](C)O2)[C@H](C)[C@@H](O[C@@H]2O[C@H](C)C[C@H](N(C)C)[C@H]2O)[C@](C)(OC)C[C@@H](C)C(=O)[C@H](C)[C@@H](O)[C@]1(C)O [CLARITHROMYCIN]
- MIC [1]: > 32 µg/mL
- MIC [2]: ≤ 0.5 µg/mL
- MIC [3]: > 32 µg/mL
- MIC [4]: ≤ 0.5 µg/mL
- MIC [5]: > 32 µg/mL
- MIC [6]: 4 µg/mL
- MIC [7]: ≤ 0.5 µg/mL
- MIC [8]: ≤ 0.5 µg/mL
- MIC [9]: 1 µg/mL (≈ 1.34 µM)
- MIC [10]: 8 µg/mL (≈ 10.7 µM)
- MIC [11]: > 32 µg/mL
- MIC [12]: 32 µg/mL (≈ 42.8 µM)
- MIC [13]: ≤ 0.5 µg/mL
- MIC [14]: > 32 µg/mL
- MIC [15]: > 32 µg/mL
- MIC [16]: > 32 µg/mL
- MIC [17]: > 32 µg/mL
- MIC [18]: ≤ 0.5 µg/mL
- MIC [19]: > 32 µg/mL
- MIC [20]: > 32 µg/mL
- MIC [21]: ≤ 0.5 µg/mL
- MIC [22]: ≤ 0.5 µg/mL
- MIC [23]: 16 µg/mL
- MIC [24]: > 32 µg/mL
- MIC [25]: ≤ 0.5 µg/mL
- MIC [26]: ≤ 0.5 µg/mL
- MIC [27]: > 32 µg/mL
- MIC [28]: ≤ 0.5 µg/mL
- MIC [29]: ≤ 0.5 µg/mL
- MIC [30]: ≤ 0.5 µg/mL
- MIC [31]: > 32 µg/mL
- MIC [32]: 4 µg/mL
- MIC [33]: ≤ 0.5 µg/mL
- MIC [34]: > 32 µg/mL
- MIC [35]: ≤ 0.5 µg/mL
